Data as given in ChEMBL document CHEMBL1129302, “Quinazoline antifolate thymidylate synthase inhibitors: gamma-linked L-D, D-D, and D-L dipeptide analogues of 2-desamino-2-methyl-N10-propargyl-5,8-dideazafolic acid (ICI 198583)” (J Med Chem, 1996).
Where “and” joins values, the source holds several entries; their conditions need not be identical. Equal values may be shown once.

Key:
[1] = target: T1, Thymidylate synthase (Mus musculus, UniProt P07607); experiment: Inhibition of Thymidylate synthase activity in L1210 cells; format: cell-based
In short: (§1)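 TS was partially purified from L1210 mouse leukemia cells that overproduce the enzyme through TS gene amplification. Inhibition was assayed with (±)-5,10-methylenetetrahydrofolic acid as cofactor at 200 µM.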

[2] = tested on: L1210; experiment: Inhibition of L1210 cell growth; format: functional, cell-based, Mus musculus
[3] = tested on: L1210 (RD1694); experiment: Inhibitory activity against L1210:RD1694 cell growth.; format: functional, cell-based, Mus musculus
[4] = tested on: WIL2; experiment: Inhibitory activity against human W1L2 cell growth; format: functional, cell-based
[5] = tested on: L1210 (1565); experiment: Inhibitory activity against L1210:1565 cell growth.; format: functional, cell-based, Mus musculus
[6] = tested on: L1210; experiment: Inhibitory activity against L1210 cell growth.; format: functional, cell-based, Mus musculus
[7] = tested on: L1210 (RD1694); experiment: Inhibitory activity against L1210:RD1694 cell growth; format: functional, cell-based, Mus musculus
[8] = organism: Mus musculus; experiment: Plasma concentration in mice.; format: ADME, organism-based; conditions: in vivo, read-out: Plasma concentration
[9] = target: T1, Thymidylate synthase; experiment: Binding affinity against L1210 Thymidylate synthase.; in short: as §1
[10] = tested on: L1210 (1565); experiment: Inhibitory activity against L1210:1565 cell growth; format: functional, cell-based; conditions: Mus musculus

T1 sequence (P07607 whole entry): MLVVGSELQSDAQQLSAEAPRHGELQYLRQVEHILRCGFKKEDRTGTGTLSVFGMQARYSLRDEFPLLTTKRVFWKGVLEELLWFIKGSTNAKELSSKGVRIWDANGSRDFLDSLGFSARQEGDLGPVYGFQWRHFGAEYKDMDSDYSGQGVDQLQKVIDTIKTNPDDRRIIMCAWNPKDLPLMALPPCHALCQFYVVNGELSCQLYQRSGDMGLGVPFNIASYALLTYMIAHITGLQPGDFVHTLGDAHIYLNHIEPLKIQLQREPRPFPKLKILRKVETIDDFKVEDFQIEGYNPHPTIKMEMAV

| SMILES | IC50 [1] [nM] | IC50 ([2]; Mus musculus, L1210) [nM] | IC50 ([4]; Homo sapiens, WIL2) [nM] | IC50 ([5]; Mus musculus, L1210 (1565)) [nM] | further results |
| --- | --- | --- | --- | --- | --- |
| C#CCN(Cc1ccc2nc(C)nc(O)c2c1)c1ccc(C(=O)N[C@@H](CCC(=O)N[C@@H](C)C(=O)O)C(=O)O)cc1 | 13 | 620 | – | – | IC50 ([2]; l1210): 790 nM; IC50 ([3]; Mus musculus, L1210 (RD1694)): 2100 nM; IC50 ([3]; l1210 (rd1694)): 1600 nM |
| C#CCN(Cc1ccc2nc(C)nc(O)c2c1)c1ccc(C(=O)N[C@H](CCC(=O)N[C@H](CCC(=O)O)C(=O)O)C(=O)O)cc1 | – | 1300 | 1400 | 100000 | – |
| Cc1nc(O)c2cc(CN(C)c3ccc(C(=O)N[C@@H](CCC(=O)N[C@H](CCC(=O)O)C(=O)O)C(=O)O)c(F)c3)c(C)cc2n1 | 2 | 260 | – | – | – |
| C#CCN(Cc1ccc2nc(C)nc(O)c2c1)c1ccc(C(=O)N[C@@H](CCC(=O)N[C@H](CCCC(=O)O)C(=O)O)C(=O)O)cc1 | – | – | 220 | 27000 | IC50 ([6]; Mus musculus, L1210): 80 nM; IC50 ([6]; l1210): 110 nM; IC50 ([7]; Mus musculus, L1210 (RD1694)): 440 nM; IC50 ([3]; Mus musculus, L1210 (RD1694)): 420 nM; concentration [8]: 31 µM |
| C#CCN(Cc1ccc2nc(C)nc(O)c2c1)c1ccc(C(=O)N[C@@H](CCC(=O)N[C@@H](CCC(=O)O)C(=O)O)C(=O)O)cc1 [listing 1 of 2 here] | – | – | – | – | IC50 ([4]; wil2): 2400 nM; IC50 ([2]; l1210): 3400 nM |
| C#CCN(Cc1ccc2nc(C)nc(O)c2c1)c1ccc(C(=O)N[C@@H](CCC(=O)N[C@@H](CCCC(=O)O)C(=O)O)C(=O)O)cc1 | – | 300 | – | – | IC50 ([7]; Mus musculus, L1210 (RD1694)): 2900 nM |
| C#CCN(Cc1ccc2nc(C)nc(O)c2c1)c1ccc(C(=O)N[C@@H](CCC(=O)N[C@H](CCC(=O)O)C(=O)O)C(=O)O)cc1 | – | – | 150 | 15000 | IC50 ([7]; Mus musculus, L1210 (RD1694)): 680 nM; concentration [8]: 34 µM |
| C#CCN(Cc1cc2c(O)nc(C)nc2cc1C)c1ccc(C(=O)N[C@@H](CCC(=O)N[C@H](CCC(=O)O)C(=O)O)C(=O)O)c(F)c1 | 0.4 | 200 | 170 | 6800 | IC50 ([4]; wil2): 93 nM; IC50 ([5]; l1210 (1565)): 8700 nM; Ki [9]: 0.19 nM; concentration [8]: 32 µM |
| C#CCN(Cc1ccc2nc(C)nc(O)c2c1)c1ccc(C(=O)N[C@@H](CCC(=O)N[C@H](C)C(=O)O)C(=O)O)cc1 | 12 | 430 | 150 | – | IC50 [10]: 16000 nM; IC50 ([7]; Mus musculus, L1210 (RD1694)): 880 nM |
| Cc1nc(O)c2cc(CN(C)c3ccc(C(=O)N[C@@H](CCC(=O)N[C@H](CCC(=O)O)C(=O)O)C(=O)O)c(F)c3)ccc2n1 | 8.8 | 650 | 900 | 21000 | – |
| C#CCN(Cc1cc2c(O)nc(C)nc2cc1C)c1ccc(C(=O)N[C@@H](CCC(=O)N[C@H](CCCC(=O)O)C(=O)O)C(=O)O)c(F)c1 | 0.56 | 130 | 300 | 12000 | IC50 ([4]; wil2): 190 nM; IC50 ([5]; l1210 (1565)): 8100 nM; Ki [9]: 0.12 nM |
| Cc1nc(O)c2cc(CN(C)c3ccc(C(=O)N[C@@H](CCC(=O)N[C@H](CCC(=O)O)C(=O)O)C(=O)O)cc3)ccc2n1 | 34 | 3200 | – | – | concentration [8]: 17 µM |
| C#CCN(Cc1ccc2nc(C)nc(O)c2c1)c1ccc(C(=O)N[C@@H](CCC(=O)N[C@@H](Cc2ccccc2)C(=O)O)C(=O)O)cc1 | 18 | 4400 | – | – | IC50 ([7]; Mus musculus, L1210 (RD1694)): 8900 nM |
| C#CCN(Cc1ccc2nc(C)nc(O)c2c1)c1ccc(C(=O)N[C@@H](CCC(=O)NC(Cc2ccccc2)C(=O)O)C(=O)O)cc1 (stereo partly specified) | 30 | 2100 | – | > 10000 | – |
| C#CCN(Cc1cc2c(O)nc(C)nc2cc1C)c1ccc(C(=O)N[C@@H](CCC(=O)N[C@H](CCC(=O)O)C(=O)O)C(=O)O)cc1 | 1.9 | 210 | 230 | 7800 | – |
| C#CCN(Cc1ccc2nc(C)nc(O)c2c1)c1ccc(C(=O)N[C@@H](CCC(=O)N[C@H](CCC(=O)O)C(=O)O)C(=O)O)c(F)c1 | 1.9 | 210 | 220 | 7800 | – |
| C#CCN(Cc1ccc2nc(C)nc(O)c2c1)c1ccc(C(=O)N[C@@H](CCC(=O)N[C@@H](CCC(=O)O)C(=O)O)C(=O)O)cc1 [listing 2 of 2 here] | – | – | – | – | IC50 ([4]; wil2): 90 nM and 74 nM; IC50 ([5]; l1210 (1565)): 5000 nM; IC50 ([7]; l1210 (rd1694)): 2900 nM; IC50 ([2]; l1210): 160 nM |
| Cc1nc(O)c2cc(CN(C)c3ccc(C(=O)N[C@@H](CCC(=O)N[C@H](CCC(=O)O)C(=O)O)C(=O)O)cc3)c(C)cc2n1 | 4.6 | 580 | 280 | – | IC50 [10]: 19000 nM |
| CCN(Cc1ccc2nc(C)nc(O)c2c1)c1ccc(C(=O)N[C@@H](CCC(=O)N[C@H](CCC(=O)O)C(=O)O)C(=O)O)cc1 | 17 | 3600 | – | – | – |
